Cl transport mod: KCC2 cotransporter modulators, thallium flux, primary screen, cell-based, HEK293 KCC2, FluoZin-2 fluorescence, MLSMR; Solute carrier family 12 member 5 (Homo sapiens), Q9H2X9; KCC2 cells, thallium flux FluoZin-2 fluorescence; B-score of Tl+ flux slope (higher = more flux/activation; lower = inhibition) at 10 µM; actives 2.2% (n = 190,000); AID 1456, 2008;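 active = thallium flux slope and its plate-corrected score both differing from the plate sample mean at a set confidence after two filtering rounds, in either direction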;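 also: slope of fluorescence scaled to starting intensity during 10 to 20 s after thallium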
Target sequence (Q9H2X9 whole entry, looked up): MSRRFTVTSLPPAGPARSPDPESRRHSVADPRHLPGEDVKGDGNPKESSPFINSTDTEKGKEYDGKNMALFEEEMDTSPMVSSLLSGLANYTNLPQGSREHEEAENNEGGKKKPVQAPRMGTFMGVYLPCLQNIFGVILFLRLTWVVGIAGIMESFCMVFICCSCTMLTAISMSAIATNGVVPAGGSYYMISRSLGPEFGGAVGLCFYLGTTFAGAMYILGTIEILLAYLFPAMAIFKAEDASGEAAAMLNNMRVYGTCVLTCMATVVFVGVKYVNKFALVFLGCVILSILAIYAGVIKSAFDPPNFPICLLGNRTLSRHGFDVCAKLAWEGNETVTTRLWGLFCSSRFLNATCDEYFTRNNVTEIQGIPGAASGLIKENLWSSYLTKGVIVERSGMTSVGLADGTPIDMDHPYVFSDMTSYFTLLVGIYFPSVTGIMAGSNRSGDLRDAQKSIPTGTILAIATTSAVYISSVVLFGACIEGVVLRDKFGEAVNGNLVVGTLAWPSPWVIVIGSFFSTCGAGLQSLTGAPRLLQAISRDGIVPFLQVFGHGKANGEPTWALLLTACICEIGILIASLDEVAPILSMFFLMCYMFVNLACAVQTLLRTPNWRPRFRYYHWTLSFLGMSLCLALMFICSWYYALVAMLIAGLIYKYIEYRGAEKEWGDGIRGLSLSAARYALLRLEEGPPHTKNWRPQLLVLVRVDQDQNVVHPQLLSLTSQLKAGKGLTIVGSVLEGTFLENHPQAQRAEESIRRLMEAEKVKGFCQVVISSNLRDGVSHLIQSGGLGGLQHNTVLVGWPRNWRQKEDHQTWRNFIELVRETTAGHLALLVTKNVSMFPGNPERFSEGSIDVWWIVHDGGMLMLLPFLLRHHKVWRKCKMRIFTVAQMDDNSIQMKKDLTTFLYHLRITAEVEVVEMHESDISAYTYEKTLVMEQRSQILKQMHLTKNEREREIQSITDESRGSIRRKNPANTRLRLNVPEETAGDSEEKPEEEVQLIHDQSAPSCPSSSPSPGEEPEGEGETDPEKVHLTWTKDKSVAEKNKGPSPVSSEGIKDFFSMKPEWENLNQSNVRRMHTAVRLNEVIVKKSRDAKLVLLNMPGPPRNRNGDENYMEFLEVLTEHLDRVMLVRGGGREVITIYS
KCNK3 inh: human KCNK3 channel inhibitors, primary screen, CHO cells, FluxOR thallium flux, B-score | actives 0.84% (n = 340,000) | B-score at 10 µM | Potassium channel subfamily K member 3 (Homo sapiens), O14649 | FluxOR fluorescence; stronger effect = lower value | AID 602410, 2012;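 active = B-score under library mean minus 4 SD, starting fluorescence ratio at most library mean plus 5 SD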;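 also: more negative B-score means stronger inhibition of thallium flux through KCNK3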
KCNQ1 act: potentiators or activators of KCNQ1 channel, primary screen, cell-based, thallium flux, high-throughput; AID 2648, 2010; B-score at 10 µM; CHO-K1 KCNQ1, thallium flux FluxOR fluorescence; stronger effect = higher value; Potassium voltage-gated channel subfamily KQT member 1 (Homo sapiens), P51787; actives 0.35% (n = 310,000);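 active = fluorescence ratio B-score, a plate-corrected score, at least three library SD, with initial intensity B-score within 5 SD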
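assay system = CHO-K1 cells stably expressing KCNQ1 | medium = assay buffer, equal DMSO in all wells | timing = 37 °C overnight plating, 90-min dark dye load, 20-min compound pretreatment | measured by = kinetic FluxOR thallium fluorescence, 10-s 1-Hz baseline, 110-s post-stimulus read | measure = fluorescence change relative to baseline, converted to B score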
KCNQ1 inh: inhibitors of human KCNQ1 channel, primary screen, cell-based, thallium flux, high-throughput; Potassium voltage-gated channel subfamily KQT member 1 (Homo sapiens), P51787; CHO-K1 KCNQ1, FluxOR thallium flux fluorescence; stronger effect = higher value; B-score at 10 µM; actives 1.3% (n = 310,000);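 active = compounds whose thallium flux B-score, printed positive for inhibition, exceeds three library SD while starting fluorescence stays within three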;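 also: channel opened by potassium depolarization with thallium stimulus after 20 min compound exposure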
hERG rescue: hERG rescue from dofetilide block, primary screen, cell-based, CHO-hERG, FluxOR thallium flux, dofetilide IC70. actives 0.51% (n = 310,000). activation (rescue from dofetilide block), less the hit threshold, % at 10 µM. Voltage-gated inwardly rectifying potassium channel KCNH2 (Homo sapiens), Q12809. dofetilide IC70 present;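 active = activation above the mean of controls blocked by dofetilide plus 5 SD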;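 also: thallium influx through hERG after potassium depolarization seen as dye fluorescence rise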
KCNK9 inh: KCNK9 potassium channel inhibitors, primary screen, HEK293 cells, thallium flux. FluxOR thallium flux fluorescence; stronger effect = lower value. B-score at 10 µM. actives 1.2% (n = 310,000). AID 488922, 2010;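 active = ratio B-score over 3 SD below the library mean, with starting fluorescence within 5 SD of its mean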;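 also: negative B-score means less thallium flux so channel inhibition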
KCC2 secondary: KCC2 modulators in sodium-free buffer, confirmation, cell-based, HEK293 KCC2, thallium flux, secondary assay; actives 15% (n = 3,700); normalised thallium flux (F/F0 slope) at 10 µM; shares compounds with Cl transport mod; FluoZin2 fluorescence; stronger effect = higher value;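 active = thallium flux slope above the same plate's solvent-only control mean plus 3 SD; inconclusive = the two replicate wells disagree; inactive = no significant difference from solvent-only control wells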
KCC2 bumet counter: thallium flux persisting under bumetanide in KCC2 cells, confirmation, counter-screen for KCC2 modulator project, cell-based, HEK293 KCC2, FluoZin2, secondary assay 3; HEK293-KCC2 + bumetanide/ouabain; stronger effect = higher value; shares compounds with Cl transport mod; actives 49% (n = 3,700); normalized thallium flux at 10 µM;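 active = thallium entry rate above the same plate's blocked-transporter control wells by more than 3 SD; inconclusive = the two repeat wells disagree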;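 also: raw slope of fluorescence over initial fluorescence between 10 and 20 s after thallium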
KCC2 sec2: KCC2 modulators without ouabain present, confirmation, cell-based, HEK293 KCC2, thallium flux, FluoZin2, secondary assay 2; thallium flux FluoZin2 fluorescence; actives lie on both sides; F/F0 rise rate, 10–20 s post-thallium; actives 23% (n = 3,700); shares compounds with Cl transport mod; AID 1715, 2009; normalized thallium flux at 10 µM;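 active = thallium flux slope more than 3 SD above or below the plate's solvent-only control mean, mostly below; inconclusive = the two repeat wells disagreed; inactive = no significant shift from solvent-only controls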
HEK293 Tl flux: thallium flux modulation in parental HEK cells, confirmation, counter-screen for KCC2 modulator project, cell-based, counterscreen 1 | shares compounds with Cl transport mod | thallium flux rate (normalised fluorescence) at 10 µM | HEK293 parental cells, thallium flux FluoZin2, ouabain; baseline-ratio fluorescence slope, 10–20 s after thallium | actives 46% (n = 3,700);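 active = thallium flux rate significantly above the same plate's solvent-only control wells, beyond their mean plus 3 SD; inconclusive = the two replicate wells gave conflicting results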
KCC2 ouabain: KCC2 inhibitors and activators, ouabain retest, confirmation, HEK-KCC2 cells. shares compounds with Cl transport mod. HEK293-KCC2, thallium flux FluoZin2 fluorescence; bidirectional: low = inhibitor, high = activator. raw Tl+ flux slope (below DMSO = inhibition, above = activation) at 10 µM. actives 48% (n = 3,700). AID 1717, 2009;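 active = thallium flux slope beyond 3 SD from same-plate DMSO control mean in most replicates, usually higher, sometimes lower; inconclusive = repeat tests gave conflicting results; inactive = no significant difference from controls in most replicates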;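 also: slope of initial-normalized fluorescence between seconds 10 and 20 after thallium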
HEK counter2: native HEK Tl+ uptake effects, second counter-screen – HEK cells, counterscreen 2, counter-screen for KCC2 modulator project, confirmation. shares compounds with Cl transport mod. HEK293 parental, thallium flux FluoZin-2 fluorescence slope. thallium flux slope at 10 µM. actives 33% (n = 3,700). AID 1718, 2009;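 active = thallium flux slope above the same plate's solvent-control mean plus 3 SD in both duplicate wells; inconclusive = duplicate wells that disagreed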;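 also: run without ouabain in cells lacking the KCC2 cotransporter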
A number is an active result; i = inactive; ? = inconclusive; nt = no result given. Only some compounds are listed: those with a hit (about 4.1% of all), similar ones and a draw of the others.

SMILES	Cl transport mod	KCNK3 inh	KCNQ1 act	KCNQ1 inh	hERG rescue	KCNK9 inh	KCC2 secondary	KCC2 bumet counter	KCC2 sec2	HEK293 Tl flux	KCC2 ouabain	HEK counter2
O=C(NNC(=O)c1ccc(Oc2ccc(C3SCCS3)cc2)o1)c1ccc(Cl)cc1	5.4	i	i	i	i	i	i	0.026	i	0.01	0.032	0.01
CCN(CC)S(=O)(=O)c1ccc(C)c(NC(=S)N2CCN(c3ccccn3)CC2)c1	nt	i	i	i	i	i	nt	nt	nt	nt	nt	nt
COc1ccc(OC)c(-n2nnnc2SCC(=O)NCCc2ccccc2)c1	nt	i	i	i	i	i	i	i	?	i	i	i
Cc1ccc(S(=O)(=O)NCC(=O)OCN2C(=O)c3ccccc3C2=O)cc1	i	nt	i	i	i	i	i	i	i	i	i	i
O=C(Nc1nc2c(Br)cc(Br)cc2c(=O)s1)c1ccco1	17	i	i	i	i	i	0.0268	0.03	i	0.0397	0.032	0.0132
CC1CCc2c(sc(NC(=O)CSc3nc(N)cc(=O)[nH]3)c2C(N)=O)C1 (configuration not stated)	nt	i	nt	nt	nt	nt	nt	nt	nt	nt	nt	nt
CCCc1nnc(SCC(=O)N2CCOCC2)n1CCCOC	8	i	i	i	i	i	i	i	i	i	i	i
COc1cc(NC(=O)CN2C(=O)C(C)N(c3ccc(C)cc3)C2=O)cc(OC)c1 (configuration not stated)	nt	i	i	i	i	i	nt	nt	nt	nt	nt	nt
O=C1c2ccccc2[C@@H]2C[C@H]3O[C@H]3CCN12	nt	i	nt	nt	nt	nt	nt	nt	nt	nt	nt	nt
CC1CCCN(C(=O)CCCn2c(=S)[nH]c3ccccc3c2=O)C1 (configuration not stated)	3.2	i	i	i	i	i	i	0.0099	i	0.0099	?	0.012
Cc1nc2c(cnn2-c2ccccc2Cl)c(=O)n1-c1ccc(N2CCC(C)CC2)cc1	nt	i	i	i	i	i	i	i	i	i	i	i
Cn1c(SCC(=O)NCCN2C(=O)CSC2=O)nc2ccccc2c1=O	6.4	i	i	i	i	i	i	0.013	?	0.012	i	0.017
Cc1sc2c(c1C)c(=O)nc1n2Cc2ccccc2-1	nt	nt	i	i	i	i	i	i	i	i	i	i
Oc1ccccc1C1Nc2cccc3cccc(c23)N1	i	i	i	i	i	i	nt	nt	nt	nt	nt	nt
S=c1[nH]c2ccc(Cl)cc2s1	86	i	69	i	52.5	i	0.043	0.0981	0.0852	0.0874	0.0873	0.0585
Cc1onc(-c2c(Cl)cccc2Cl)c1C(=O)NC(=S)N1CCOCC1	8.6	i	i	i	i	i	0.011	0.019	i	0.012	?	i
O=C(c1ccc(-n2cccn2)cc1)N1CCN(c2ncccc2C(F)(F)F)CC1	nt	i	i	i	i	i	nt	nt	nt	nt	nt	nt
Cc1cc(C)c(C)c(S(=O)(=O)N2CCC(C(=O)Nc3ccncc3)CC2)c1C	nt	i	i	i	i	i	nt	nt	nt	nt	nt	nt
CCOC(=O)c1c2c([nH]c(=S)c1C#N)CCCC2	11	i	i	i	i	i	i	0.011	i	?	?	i
Cc1c(N2C(=O)/C(=C/c3ccc(N(C)C)cc3)N(C)C2=S)c(=O)n(-c2ccccc2)n1C	nt	i	nt	nt	nt	nt	nt	nt	nt	nt	nt	nt
S=c1[nH]nc(-c2ccc(Cl)cc2)n1/N=C/c1ccco1	21	i	i	i	i	i	i	0.029	?	0.022	0.033	0.02
Cc1ccccc1C(=O)NC(=S)N(CCO)Cc1ccccc1	nt	i	i	i	i	i	nt	nt	nt	nt	nt	nt
COc1ccc(C(=O)N2N=C(c3ccccc3)CC2(O)C(F)(F)F)cc1 (configuration not stated)	11	i	i	i	i	i	i	0.017	i	0.014	0.026	0.017
O=C(CSc1nnc(-c2ccccc2Br)o1)N1CCc2ccccc2C1	-5.43	i	i	i	i	i	i	i	0.0214	?	0.0108	i
Cc1cc(C(=O)CSc2nnc(-c3cccc(F)c3)n2N)c(C)n1Cc1ccc2c(c1)OCO2	nt	i	i	i	i	i	i	i	i	i	i	i
COc1ccc(/C(C#N)=C/c2ccccn2)cc1	i	i	i	i	i	i	nt	nt	nt	nt	nt	nt
CCSc1nnc(NC(=O)CSc2nccn2-c2cccc(C)c2C)s1	3.13	nt	i	i	i	i	i	0.016	i	0.015	i	0.0181
O=c1[nH]c(-c2ccccn2)nc2sc(-c3ccccc3)cc12	4.37	i	i	i	i	i	i	0.0184	i	0.0331	?	0.0146
O=[N+]([O-])c1cc(Br)c(O)c(/C=N/Nc2nnnn2-c2cccc3ccccc23)c1	-3.24	i	i	7	i	i	i	i	?	?	?	i
Cc1ccccc1NC1=NC(=S)N(c2ccccc2)C12CCCCC2	57	i	15	i	12	i	0.025	0.16	0.043	0.078	0.11	0.022
